From ChEMBL document CHEMBL1134519, “Synthesis, nicotinic acetylcholine receptor binding, and antinociceptive properties of 2-exo-2-(2'-substituted 5'-pyridinyl)-7-azabicyclo[2.2.1]heptanes. Epibatidine analogues” (J Med Chem, 2001) come the findings set out here.

The subject of test [1] is Mus musculus. The experiment in a line: Antinociception by tail-flick test in male ICR mice after intrathecal (i.t.) injection at 112 mg/kg. The format is functional. In outline: (§1)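 Male ICR mice injected intrathecally, free-hand between L4 and L6 while unanesthetized. Tail-flick latency was read before treatment (control 2-4 s) and 5 min after injection, with a 10 s cutoff. The result was expressed as %MPE = [(test − control)/(10 − control)] × 100. There were 8-12 mice per dose and at least four doses, and ED50 with 95% CL came from unweighted least-squares linear regression.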
On the technique in general: Hot-plate and tail-flick tests time the reaction to a heat stimulus.

Test [2] deals with T1, Neuronal acetylcholine receptor; alpha4/beta2 (Rattus norvegicus, UniProt P09483+P12390). Kind of test: Inhibition of [3H]epibatidine binding at the nicotinic acetylcholine receptor alpha4-beta2 in male rat cerebral cortex. The format is tissue-based.
A short description of test [3]: Hill slope value of the compound.
The species named for test [4] is Mus musculus. The experiment in a line: Antinociception by tail-flick test in male ICR mice after intrathecal (i.t.) injection. The format is functional. The method in brief:
as §1

Test [5] has as its target T1, Neuronal acetylcholine receptor; alpha4/beta2. The experiment in a line: Inhibition of [3H]-nicotine binding at the nicotinic acetylcholine receptor alpha4-beta2. In kind it is protein-complex assay.
Test [6] has the same target. The experiment in a line: Non-specific binding in presence of 300 uM nicotine at nicotinic acetylcholine receptor alpha4-beta2 in rat cerebral cortex membranes. The format is cell membranes, Membrane.
Test [7] has the same target. The experiment in a line: Inhibition of […] binding at the nicotinic acetylcholine receptor alpha4-beta2 in male rat cerebral cortex. In kind it is tissue-based. The method in brief:
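Male rat cerebral cortex homogenate (3 mg wet weight) was incubated with 0.5 nM [3H]epibatidine and 10-12 test concentrations, in buffer at pH 7.4 with 1% DMSO final, for 4 h at room temperature. Nonspecific binding was defined with 300 µM (-)-nicotine. Samples were filtered on PEI-soaked GF/B and counted by scintillation. IC50 came from at least three independent experiments by nonlinear regression, and Ki by Cheng-Prusoff.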

The subject of test [8] is Mus musculus. Kind of test: Antinociception by tail-flick test in male ICR mice after intrathecal (i.t.) injection, at 32.5 mg/kg. In kind it is functional. The method in brief: as §1

T1 sequence (P09483 whole entry): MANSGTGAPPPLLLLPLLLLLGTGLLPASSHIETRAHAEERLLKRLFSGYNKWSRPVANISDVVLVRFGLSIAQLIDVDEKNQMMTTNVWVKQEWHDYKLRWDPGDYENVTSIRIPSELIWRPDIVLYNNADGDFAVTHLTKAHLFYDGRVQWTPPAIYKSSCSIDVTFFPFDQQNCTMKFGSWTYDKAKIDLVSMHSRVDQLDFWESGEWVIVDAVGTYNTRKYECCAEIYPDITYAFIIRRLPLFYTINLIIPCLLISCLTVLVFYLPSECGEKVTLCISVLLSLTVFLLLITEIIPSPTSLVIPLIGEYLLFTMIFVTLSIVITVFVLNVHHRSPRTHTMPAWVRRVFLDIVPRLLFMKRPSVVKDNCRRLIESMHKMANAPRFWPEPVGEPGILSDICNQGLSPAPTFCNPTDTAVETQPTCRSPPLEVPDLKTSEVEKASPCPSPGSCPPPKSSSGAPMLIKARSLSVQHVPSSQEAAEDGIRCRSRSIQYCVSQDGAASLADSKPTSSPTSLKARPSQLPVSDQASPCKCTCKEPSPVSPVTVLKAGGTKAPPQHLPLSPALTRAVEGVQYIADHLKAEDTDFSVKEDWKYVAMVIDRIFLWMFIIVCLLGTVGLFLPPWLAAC
T1 sequence (P12390 whole entry): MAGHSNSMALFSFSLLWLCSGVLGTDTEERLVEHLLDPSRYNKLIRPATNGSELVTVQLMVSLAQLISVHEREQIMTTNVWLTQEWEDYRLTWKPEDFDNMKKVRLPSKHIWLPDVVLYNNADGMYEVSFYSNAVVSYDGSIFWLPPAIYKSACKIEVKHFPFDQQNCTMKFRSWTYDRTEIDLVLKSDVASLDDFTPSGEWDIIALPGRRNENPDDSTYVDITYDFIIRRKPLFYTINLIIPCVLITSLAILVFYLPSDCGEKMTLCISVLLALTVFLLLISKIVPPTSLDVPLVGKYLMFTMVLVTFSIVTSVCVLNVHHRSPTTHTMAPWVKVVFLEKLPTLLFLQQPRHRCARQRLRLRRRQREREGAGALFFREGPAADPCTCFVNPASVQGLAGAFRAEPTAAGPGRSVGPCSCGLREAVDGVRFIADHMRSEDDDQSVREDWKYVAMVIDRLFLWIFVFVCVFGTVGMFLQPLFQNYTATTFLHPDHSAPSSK

By inhibition in vivo is commonly meant the relative decrease from the control value, in per cent. Read a high inhibition in vivo as strong suppression. By Ki is commonly meant a dissociation constant, usually derived from enzyme kinetics or from competition with a known ligand. Usually Hill coefficient stands for the slope factor of the fitted curve. `Nc1ccc(C2CC3CCC2N3)cn1` (stereo not drawn) gave an inhibition in vivo at 112 mg/kg in test [1] of 27%. Further, in test [2], the Ki came to 1.3 nM. In addition, the Hill coefficient in test [3] was determined as 1. Consider `Oc1ccc(C2CC3CCC2N3)cn1` (stereo not drawn), for which the ED50 in test [4] was 52.4 nM mouse-1. In addition, the Hill coefficient in test [3] came to 1. With `Brc1ccc(C2CC3CCC2N3)cn1` (stereo not drawn), the ED50 in test [4] is 0.33 nM mouse-1. The Ki in test [2] stood at 0.023 nM. Further, the Hill coefficient in test [3] worked out at 0.9. `Clc1ccc([C@H]2C[C@@H]3CC[C@H]2N3)cn1` [(-)-EPIBATIDINE]: the ED50 in test [4] is 0.6 nM mouse-1. As to `CN1CCCC1c1ccc(N)nc1` (stereo not drawn), the inhibition constant Ki in test [5] turned out to be 81 nM.

In the case of `c1cncc(C2CC3CCC2N3)c1` (stereo not drawn) [DESCHLOROEPIBATIDINE], the ED50 in test [4] was 0.2 nM mouse-1. Also, the inhibitory constant (Ki) in test [2] was found to be 0.02 nM; in test [6], 0.031 nM. Moreover, the Hill coefficient in test [3] was found to be 0.8. In test [5], `CN1CCCC1c1ccc(Cl)nc1` (stereo not drawn) displayed a Ki of 0.63 nM. For `Clc1ccc([C@@H]2C[C@H]3CC[C@@H]2N3)cn1` [(+)-EPIBATIDINE], in test [4], the ED50 came out at 0.5 nM mouse-1. `CN1CCCC1c1ccc(Br)nc1` (stereo not drawn): the affinity in test [5], expressed as Ki, was 0.45 nM.

Take `Ic1ccc(C2CC3CCC2N3)cn1` (stereo not drawn): the Ki in test [2] came out at 0.07 nM; in test [6], 0.48 nM. In test [4], `CN1CCC[C@H]1c1cccnc1` [NICOTINE] yielded an ED50 of 74 nM mouse-1. In addition, in test [3], the Hill coefficient was 0.9. In test [7], `O=c1ccc(C2CC3CCC2N3)c[nH]1` (stereo not drawn) yielded a Ki of 107 nM. For the compound `CN(C)c1ccc(C2CC3CCC2N3)cn1` (stereo not drawn), in test [8], the inhibition in vivo at 32.5 mg/kg turned out to be 10%. The Hill coefficient in test [3] is 1.

Compound `Fc1ccc(C2CC3CCC2N3)cn1` (stereo not drawn) registered an ED50 in test [4] of 0.31 nM mouse-1. In test [3], this compound showed a Hill coefficient of 0.9. `CN1CCCC1c1ccc(O)nc1` (stereo not drawn) registered a Ki in test [5] of 1070 nM. In the case of `CN1CCCC1c1ccc(F)nc1` (stereo not drawn), the Ki in test [5] came to 1.03 nM.
